Source: ChEMBL document CHEMBL3352109, “Synthesis and antifungal activity of substituted salicylaldehyde hydrazones, hydrazides and sulfohydrazides” (Bioorg Med Chem, 2014)
Converted amounts (≈) assume the structure as drawn. The source made the active and inactive calls. No cut-off for these calls is given here.

Experiments:
Nakaseomyces glabratus [1] = assay: Antifungal activity against Candida glabrata ATCC 48435 at 125 ug/ml by NCCLS method; format: functional, organism-based
Candida albicans [2] = assay: Antifungal activity against Candida albicans ATCC 10231 at 125 ug/ml by NCCLS method; format: functional, organism-based
Nakaseomyces glabratus [3] = assay: Antifungal activity against Candida glabrata ATCC 48435 by NCCLS method; format: functional
Method in brief: (§1)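 Broth dilution per NCCLS yeast reference method, in HEPES-buffered RPMI with 1% DMSO. MIC80 is the lowest concentration giving more than 80% growth inhibition versus positive (no-drug) controls. Read by visual scoring, not absorbance. Highest level tested 125 µg/mL.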

[4] = system: Vero (Chlorocebus sabaeus); assay: Cytotoxicity against African green monkey Vero cells assessed as reduction in cell viability at MIC80 after 24 hrs by CellTiter 96 non-radioactive cell proliferation assay
Vero [5] = assay: Cytotoxicity against african green monkey Vero cells assessed as reduction in cell viability at MIC80 after 24 hrs by CellTiter 96 non-radioactive cell proliferation assay relative to control; format: cell-based; details: chlorocebus sabaeus
Method in brief: (§2)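 Cells exposed for 24 h at 37 °C, 5% CO2, to compound diluted in medium at the antifungal MIC and at 5, 10 and 100× MIC. Tetrazolium dye added for 1–4 h, then stop solution for 1 h at room temperature. Formazan read at 570 nm. Viability is the drug-well/no-drug (1% DMSO) control absorbance ratio, with control set to 100%. 0.1% saponin served as the death control. Triplicates, mean ± SD.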

Candida albicans [6] = assay: Antifungal activity against Candida albicans ATCC 10231 by NCCLS method; format: functional; method in brief: as §1
HepG2 = assay: Cytotoxicity against human HepG2 cells assessed as reduction in cell viability at 100 times MIC80 after 24 hrs by CellTiter 96 non-radioactive cell proliferation assay; format: cell-based; details: hepg2, 24 h; method in brief: as §2
Vero [7] = assay: Cytotoxicity against african green monkey Vero cells assessed as reduction in cell viability at 100 times MIC80 after 24 hrs by CellTiter 96 non-radioactive cell proliferation assay; format: cell-based; details: chlorocebus sabaeus; method in brief: as §2

| MIC80 (Nakaseomyces glabratus [3]) | SMILES | Activity (Nakaseomyces glabratus [1]) | Activity (Candida albicans [2]) | further results |
| --- | --- | --- | --- | --- |
| 0.125 µg/mL (≈ 0.418 µM) | Cc1ccc(O)c(/C=N/NC(=O)c2ccc([N+](=O)[O-])cc2)c1 | – | – | Activity [4]: 20%; Activity (Vero [5]): 20%; MIC80 (Candida albicans [6]): 0.5 µg/mL (≈ 1.67 µM) |
| 4 µg/mL (≈ 13.2 µM) | O=[N+]([O-])c1cc(/C=N/Nc2ccccc2)c(O)c([N+](=O)[O-])c1 | – | – | Activity (HepG2): Non-toxic; MIC80 (Candida albicans [6]): 2 µg/mL (≈ 6.62 µM); Activity (Vero [7]): Non-toxic |
| 0.5 µg/mL (≈ 1.75 µM) | O=C(N/N=C/c1ccccc1O)c1ccc([N+](=O)[O-])cc1 | – | – | Activity (HepG2): Non-toxic; MIC80 (Candida albicans [6]): 0.5 µg/mL (≈ 1.75 µM); Activity (Vero [7]): Non-toxic |
| 4 µg/mL (≈ 29.4 µM) | N/N=C/c1ccccc1O | – | – | Activity (HepG2): Non-toxic; MIC80 (Candida albicans [6]): 16 µg/mL (≈ 118 µM); Activity (Vero [7]): Non-toxic |
| 1 µg/mL (≈ 3.93 µM) | Cc1ccc(O)c(/C=N/NC(=O)c2ccccc2)c1 | – | – | Activity [4]: 20%; Activity (Vero [5]): 20%; MIC80 (Candida albicans [6]): 1 µg/mL (≈ 3.93 µM) |
| – | Cc1ccc(S(=O)(=O)N/N=C/c2cc(Cl)ccc2O)cc1 | inactive | inactive | – |
| – | Cc1ccc(O)c(/C=N/NS(=O)(=O)c2ccccc2)c1 | inactive | inactive | – |
| – | O=S(=O)(N/N=C/c1cc(Cl)ccc1O)c1ccccc1 | inactive | inactive | – |
| – | COc1ccc(S(=O)(=O)N/N=C/c2ccccc2O)cc1 | inactive | inactive | – |
| – | O=[N+]([O-])c1ccc(O)c(/C=N/NS(=O)(=O)c2ccccc2)c1 | inactive | inactive | – |
| – | Cc1ccc(O)c(/C=N/NS(=O)(=O)c2ccc(Br)cc2)c1 | inactive | inactive | – |
| – | COc1ccc(S(=O)(=O)N/N=C/c2cc(Cl)ccc2O)cc1 | inactive | inactive | – |
| – | O=S(=O)(N/N=C/c1ccccc1O)c1ccc(Br)cc1 | inactive | inactive | – |
| – | O=S(=O)(N/N=C/c1cc(Br)ccc1O)c1ccc2ccccc2c1 | inactive | inactive | – |
| 0.5 µg/mL (≈ 1.82 µM) | O=C(N/N=C/c1cc(Cl)ccc1O)c1ccccc1 | – | – | Activity (HepG2): Non-toxic; MIC80 (Candida albicans [6]): 0.5 µg/mL (≈ 1.82 µM); Activity (Vero [7]): Non-toxic |
| – | COc1ccc(O)c(/C=N/NS(=O)(=O)c2ccc([N+](=O)[O-])cc2)c1 | inactive | inactive | – |
| – | O=[N+]([O-])c1ccc(S(=O)(=O)N/N=C/c2cc([N+](=O)[O-])ccc2O)cc1 | inactive | inactive | – |
| – | Cc1ccc(O)c(/C=N/NS(=O)(=O)c2ccc3ccccc3c2)c1 | inactive | inactive | – |
| – | COc1ccc(O)c(/C=N/NS(=O)(=O)c2ccc(Br)cc2)c1 | inactive | inactive | – |
| – | O=S(=O)(N/N=C/c1cc(Br)ccc1O)c1ccc(Br)cc1 | inactive | inactive | – |

| SMILES | MIC80 (Nakaseomyces glabratus [3]) | Activity (Nakaseomyces glabratus [1]) | Activity (Candida albicans [2]) | further results |
| --- | --- | --- | --- | --- |
| Cc1ccc(S(=O)(=O)N/N=C/c2ccccc2O)cc1 | inactive | inactive | inactive | – |
| O=S(=O)(N/N=C/c1ccccc1O)c1ccccc1 | 125 µg/mL (≈ 452 µM) | inactive | inactive | – |
